A short description of series [1]: Half life in rat at 3 mg/kg, po and 1 mg/kg, iv. It counts as ADME, organism-based. The conditions noted are these: in vivo. The procedure, abridged: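 Rats (n = 2) dosed orally at 3 mg/kg and IV at 1 mg/kg. Interanimal variability under 20% for all values.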
The subject of another series is Mus musculus. The series can be described thus: Antiamnesic activity against scopolamine-induced dementia in B6SJL mouse assessed as increase in freezing behavior at 10 mg/kg, ip after 24 hrs. Further details: dose 10 mg/kg. It counts as functional, organism-based. In short, it runs like this:
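Male B6SJL mice, 10 weeks old and naive (n = 12–16/group), were given compound IP in 5% beta-cyclodextrin and/or scopolamine 0.3 mg/kg in 0.9% saline 30 min before training. Training was 2 tone (3 kHz, 85 dB, 30 s)–footshock (0.5 mA, 1 s) pairings 2 min apart. Freezing in the same chamber was video-scored 24 h later.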

The nature of series [2]: Oral bioavailability in dog at 3 mg/kg. The conditions noted are these: in vivo. Type of series: ADME, organism-based, Canis lupus familiaris. The procedure, abridged:
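Dog PK, n = 2 animals. Given orally at 3 mg/kg and intravenously at 1 mg/kg. Interanimal variability under 20% for all values.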

The target in series [3] is T1, Muscarinic acetylcholine receptor M1 (Homo sapiens) (UniProt P11229).
T1 sequence (whole entry): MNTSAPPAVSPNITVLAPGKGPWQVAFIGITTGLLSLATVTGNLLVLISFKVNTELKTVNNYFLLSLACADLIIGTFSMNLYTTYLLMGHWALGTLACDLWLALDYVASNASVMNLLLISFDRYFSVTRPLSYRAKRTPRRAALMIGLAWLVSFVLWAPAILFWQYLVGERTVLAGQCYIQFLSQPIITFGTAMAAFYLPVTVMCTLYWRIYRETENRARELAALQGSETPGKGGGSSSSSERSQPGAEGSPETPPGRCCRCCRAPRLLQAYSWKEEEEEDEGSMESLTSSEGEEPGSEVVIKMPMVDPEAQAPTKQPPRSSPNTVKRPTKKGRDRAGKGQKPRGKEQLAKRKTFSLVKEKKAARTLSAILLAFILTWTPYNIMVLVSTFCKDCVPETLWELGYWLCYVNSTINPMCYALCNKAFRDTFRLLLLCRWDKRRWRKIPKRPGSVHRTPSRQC
The series can be described thus: Agonist activity at human muscarinic M1 receptor expressed in CHONFAT cells assessed as enhancement of acetylcholine-induced calcium mobilization preincubated for 4 mins measured after 1 hr by FLIPR assay. Type of series: functional, cell-based. In short, it runs like this:
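CHO-NFAT cells expressing the named muscarinic receptor (human M1–M4; rhesus, dog or rat M1 in CHO-K1) were plated at 25,000 cells/well and grown overnight at 37 °C, 6% CO2. Cells were loaded with 1 μM Fluo-4AM for 1 h, washed, and preincubated 4 min with serially diluted compound (final DMSO 0.67%). They were then stimulated 4 min with an EC20 of ACh, and Ca2+ flux was read by FLIPR384.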

The target of series [4] is Voltage-gated inwardly rectifying potassium channel KCNH2 (Homo sapiens, UniProt Q12809). Description: Inhibition of human ERG.
Voltage-gated inwardly rectifying potassium channel KCNH2, sequence (Q12809 whole entry): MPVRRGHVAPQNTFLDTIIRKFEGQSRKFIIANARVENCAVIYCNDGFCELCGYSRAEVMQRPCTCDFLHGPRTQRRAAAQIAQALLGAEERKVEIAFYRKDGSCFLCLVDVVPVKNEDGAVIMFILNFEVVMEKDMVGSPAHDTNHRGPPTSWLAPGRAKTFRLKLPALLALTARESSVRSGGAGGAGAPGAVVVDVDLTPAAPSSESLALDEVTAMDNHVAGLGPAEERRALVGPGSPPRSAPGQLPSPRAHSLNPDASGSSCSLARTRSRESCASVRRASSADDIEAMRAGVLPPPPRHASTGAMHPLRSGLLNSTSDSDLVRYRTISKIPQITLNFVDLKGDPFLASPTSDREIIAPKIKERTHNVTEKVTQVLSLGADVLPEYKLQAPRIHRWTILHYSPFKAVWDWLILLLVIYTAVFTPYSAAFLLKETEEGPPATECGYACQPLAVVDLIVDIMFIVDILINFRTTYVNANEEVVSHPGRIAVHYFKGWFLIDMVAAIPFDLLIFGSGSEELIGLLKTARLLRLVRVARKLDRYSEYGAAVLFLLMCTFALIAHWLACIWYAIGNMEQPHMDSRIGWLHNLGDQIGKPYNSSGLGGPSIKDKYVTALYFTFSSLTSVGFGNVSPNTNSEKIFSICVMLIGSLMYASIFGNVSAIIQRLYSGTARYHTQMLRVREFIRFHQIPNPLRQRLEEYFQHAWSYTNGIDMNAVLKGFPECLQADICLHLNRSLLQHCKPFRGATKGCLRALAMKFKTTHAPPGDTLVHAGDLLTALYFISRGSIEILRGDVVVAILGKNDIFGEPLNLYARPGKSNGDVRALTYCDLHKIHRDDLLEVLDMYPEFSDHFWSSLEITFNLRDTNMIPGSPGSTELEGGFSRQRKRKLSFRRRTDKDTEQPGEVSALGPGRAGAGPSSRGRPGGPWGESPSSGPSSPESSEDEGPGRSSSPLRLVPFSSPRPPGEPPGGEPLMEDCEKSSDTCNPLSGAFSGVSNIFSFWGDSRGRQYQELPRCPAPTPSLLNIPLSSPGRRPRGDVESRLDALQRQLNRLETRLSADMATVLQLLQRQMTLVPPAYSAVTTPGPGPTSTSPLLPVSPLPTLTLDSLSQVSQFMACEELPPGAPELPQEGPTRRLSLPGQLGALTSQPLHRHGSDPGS
The nature of series [5]: Oral bioavailability in rhesus monkey. It counts as ADME, organism-based, Macaca mulatta. The conditions noted are these: in vivo.
Series [6] in a line: Metabolic stability in human NADPH-fortified hepatic microsomes assessed as oxidative metabolism. Type of series: ADME, Liver. The procedure, abridged: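 Compound incubated with NADPH-fortified hepatic microsomes from rat, dog, monkey or human. Oxidative metabolism monitored.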

From ChEMBL document CHEMBL1799933, “Discovery of a selective allosteric M1 receptor modulator with suitable development properties based on a quinolizidinone carboxylic acid scaffold” (J Med Chem, 2011) come the findings set out here.

Calls of active or inactive are those of the source. No cut-off for these calls is given here.

As to `N#CC1(c2ccccn2)CCN(Cc2cc(C(=O)O)c(=O)n3ccccc23)CC1` [MSD-M1PAM], the half-life in series [1] was 1.7 h. Besides, the outcome in the series on Mus musculus was Active. The bioavailability is 62% in series [2] and 55% in series [5]. The IP in series [3] amounted to 135 nM. Also, the IC50 in series [4] is greater than 30 µM. Also, in series [6], the Stability result is recorded as “Stable”.
